SR-BI DiI-HDL act: activators of SR-BI mediated DiI-HDL uptake, primary screen, ldlA[mSR-BI] CHO cells, DiI fluorescence. 3 h; 100 = double the neutral-control signal. actives 0.096% (n = 320,000). activation, % at 12.5 µM;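 active = mean replicate activation of at least 60% and every replicate at or above 60%; inconclusive = mean or all-replicate condition met, but not both; inactive = mean below 60% and not all replicates reaching 60%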;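 also: 0% = median plate neutral-control signal and 100% = twice that signal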
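Material: SR-BI-overexpressing, LDLR-lacking CHO cells | Dosing: Single compound concentration, delivered by pin transfer | Probe or stimulus: Labelled HDL, 10 µg/mL | Signal: Bottom-read cell fluorescence after medium removal, ex 550/em 595 nm | Schedule: 3 h, 37 °C | Evaluation: HDL uptake via cellular fluorescence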
PKA-R1A activ: activators of PKA-R1A holoenzyme, primary screen, biochemical, fluorescence polarization, Cy5-IP20, bovine R1A, mouse PKAc | AID 504707, 2011 | activation, % at 11.4 µM | PKA-R1A dissociation; scaled: DMSO 0%, 113 µM cGMP 100% | actives 0.083% (n = 340,000) | cAMP-dependent protein kinase type I-alpha regulatory subunit (Bos taurus) + …;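 active = percent activation above the mean of all tested compounds plus 3 SD, cut at about 19% in these data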;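 also: higher means more PKAc released from R1A so a rise in polarization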
PKA-R2B activ: activators of PKA-R2B holoenzyme, primary screen, biochemical, fluorescence polarization, Cy5-IP20, human. PKA-R2B holoenzyme dissociation; R2B truncated from residue 108, S112A mutant; 0% DMSO only, 100% 113 µM cGMP. activation, % at 11.4 µM. actives 0.079% (n = 340,000). AID 504700, 2011;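 active = activation above a cutoff set at the mean over all compounds plus 3 SD, cut at about 18% in these data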;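 also: higher means more holoenzyme dissociation and a rise in polarization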
SR-BI HDL uptake: inhibitors of SR-BI mediated HDL lipid uptake, primary screen, ldlA[mSR-BI] cells, fluorescence, single point | Scavenger receptor class B member 1 (Mus musculus), Q61009 | ldlA[mSR-BI] CHO cells, DiI-HDL uptake fluorescence, 3 h | inhibition, % at 12.5 µM | actives 0.96% (n = 320,000);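 active = mean replicate inhibition of at least 70% and a set share of replicates each scoring 70 or more; inconclusive = meets just one of the two criteria; inactive = fails both criteria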;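 also: 0% = median of neutral control wells and 100% = median of positive control wells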
CDK5 inh: inhibitors of human CDK5/p35 kinase, primary screen, biochemical, single concentration; inhibition, % at 10 µM; actives 0.01% (n = 330,000); AID 488839, 2010; Cyclin-dependent kinase 5 (Homo sapiens) + Cyclin-dependent kinase 5 activator 1 (Homo …; Recombinant CDK5/p35, ADP-Glo luminescence, 60 min;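 active = highest replicate inhibition of at least 50% and at least 75% of replicates reaching 50%; inconclusive = only one of the two criteria met; inactive = both criteria failed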;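 also: plate controls were DMSO neutral control for no effect and GW8510 at 10 µM for full effect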
Target sequence (Q00535 whole entry, looked up): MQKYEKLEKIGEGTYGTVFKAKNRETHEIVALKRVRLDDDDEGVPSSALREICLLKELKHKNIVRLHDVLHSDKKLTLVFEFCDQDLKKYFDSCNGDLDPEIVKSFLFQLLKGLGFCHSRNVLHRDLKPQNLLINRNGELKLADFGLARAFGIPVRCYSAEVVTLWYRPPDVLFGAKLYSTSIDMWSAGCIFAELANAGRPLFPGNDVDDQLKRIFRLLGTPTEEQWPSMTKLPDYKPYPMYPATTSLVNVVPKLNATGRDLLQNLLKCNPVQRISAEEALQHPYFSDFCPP
Target sequence (Q15078 whole entry, looked up): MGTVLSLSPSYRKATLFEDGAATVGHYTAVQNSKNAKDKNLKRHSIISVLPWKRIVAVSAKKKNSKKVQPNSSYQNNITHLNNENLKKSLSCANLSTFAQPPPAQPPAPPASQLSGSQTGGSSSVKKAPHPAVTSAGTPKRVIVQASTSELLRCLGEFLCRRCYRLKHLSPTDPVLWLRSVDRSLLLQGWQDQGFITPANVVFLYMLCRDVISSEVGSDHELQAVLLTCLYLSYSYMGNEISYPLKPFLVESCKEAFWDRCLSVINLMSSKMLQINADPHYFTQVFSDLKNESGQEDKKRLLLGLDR
dFosB act: activators of delta FosB homodimer, primary screen, biochemical, fluorescence polarization, TAMRA-CDK5 oligo, single point | actives 0.99% (n = 340,000) | purified delta FosB; percent of positive-control signal above neutral wells | activation, % at 25 µM | Protein FosB (Mus musculus), P13346;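 active = mean activation above about 17%, with every replicate also reaching it, limit read from the data, passing the limit was not always enough; inconclusive = only one of the two conditions met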
Numbers without * were called inactive; ? = inconclusive; / = not tested or not shown. The list is not random: actives were taken first. Their share in the collection is about 2.1%.

SMILES	SR-BI DiI-HDL act	PKA-R1A activ	PKA-R2B activ	SR-BI HDL uptake	CDK5 inh	dFosB act
Cc1ccc(N/C(N)=N/c2nc(C)cc(N3CCCCC3)n2)c(C)c1	-25	-3	-5	25	4	-1
Cc1ccc(C(=O)Nc2cccc(-c3ccc(N4CCOCC4)nn3)c2)cc1C	-77	5	-9	77*	0	-9
COC(=O)c1cccc(NC(=O)Cc2nc(-c3ccccc3)sc2-c2ccc(C)cc2)c1	-71	5	-9	71*	2	-5
CC(=O)c1ccc(NC(=O)c2ccc(C)c(S(=O)(=O)N3CCOCC3)c2)cc1	-85	-3	8	85*	1	-11
C=CCNC(=O)C1CC(=O)N(c2ccc(OCC(=O)Nc3cccc(OC)c3)cc2)C1 (stereo not drawn)	/	1	-4	/	2	-4
COc1ccc(CCNC(=O)c2ccc(CNS(=O)(=O)c3cccc(Cl)c3)cc2)cc1OC	-81	-2	-11	81*	-1	-4
CCn1c(SCC(=O)c2ccc(O)c(O)c2)nnc1-c1ccc(C)cc1	-5	-9	-10	5	-2	-9
CCOc1cc(C(=O)N2CCC(CC3CC(c4cccc(Br)c4)=NO3)(C(=O)NCC3CCCCC3)CC2)cc(OCC)c1OCC (stereo not drawn)	-74	-5	-9	74*	-2	-4
Cc1ccc(C)c(S(=O)(=O)N2CCCCC2CCNC(=O)C(=O)NCc2ccccc2)c1 (stereo not drawn)	-1	-1	-6	1	1	4
Cc1ccc2oc(C(=O)Nc3ccc(S(=O)(=O)Nc4ncccn4)cc3)c(C)c2c1	0	-4	-6	0	-8	-3
O=C(CN1CCN(CC(=O)Nc2ccc(OCc3ccccc3)cc2)CC1)Nc1ccc(F)cc1	451*	4	5	-451	-10	-1
COc1cc(NC(=O)c2ccc3c(c2)OCCO3)ccc1NC(=O)c1cccs1	-74	-7	-4	74*	1	-4
O=C(C[C@H]1C/C=C\CC[C@H](Cc2ccc(F)cc2)C(=O)O[C@@H](c2ccccc2)CNC1=O)N[C@@H](CO)Cc1ccccc1	-15	-7	-13	15	0	?
CC(=O)c1cccc(Nc2nc(-c3ccccc3)cs2)c1	-75	-4	-10	75*	0	-6
CCn1ncc(Br)c1C(=O)Nc1ccccc1C(F)(F)F	/	1	-5	/	-4	2
COc1cc2nc(NCCCN3CCN(C)CC3)n3nc(-c4ccccc4)nc3c2cc1OC	1	-1	1	-1	0	166*
C/C(=N\NC(N)=S)c1ccc(Cl)s1	-79	7	3	79*	4	3
Cc1ccc2c(CC(=O)Nc3ccc(F)c(S(=O)(=O)N4CCOCC4)c3)coc2c1	-14	1	-9	14	2	-7
COc1ccc(C)cc1NC(=O)C1CCN(C(=O)C2CC(=O)N(c3ccc(C)cc3)C2)CC1 (stereo not drawn)	-89	-14	-2	89*	0	-10
Cc1nn(-c2ccccc2)c(N2CCCC2)c1/C=N/NC(=S)Nc1ccccc1C(F)(F)F	-57	3	-2	57	0	-4
O=C(Cn1nc(C(=O)O)c2ccccc2c1=O)c1cc(F)ccc1F	/	3	-8	/	1	8
NS(=O)(=O)c1cccc(Nc2nc3ccccc3nc2NS(=O)(=O)c2ccc(Cl)cc2)c1	1	-4	-1	-1	1	-4
COc1ccc(C=NNc2ccc([N+](=O)[O-])cc2S(=O)(=O)Nc2ccccc2C(=O)O)cc1OC	0	4	4	0	-1	-8
CC(=O)NC(CC(=O)OCC(=O)N1CCN(S(=O)(=O)c2ccc(C)cc2C)CC1)c1ccccc1 (stereo not drawn)	-11	8	4	11	0	-2
O=C1CN(C(=O)C2CCC(=O)N(CCc3ccc(Cl)cc3)C2)CCN1 (stereo not drawn)	16	0	1	-16	2	-2
Cc1ccc(S(C)(=O)=O)cc1C(=O)Nc1cccc(S(=O)(=O)N2CCCCCC2)c1	-80	-1	14	80*	-1	-11
Cc1nc2cc(-c3ccccc3)nn2c(C)c1CCC(=O)NC(C)c1ccc2c(c1)OCCO2 (stereo not drawn)	-77	4	1	77*	0	-11
O=C(O)CC(C(=O)O)C(=Cc1ccccc1)c1ccccc1 (stereo not drawn)	/	-6	8	/	/	/

Screens deposited in PubChem BioAssay by several laboratories.
